Activity calls are given as the source filed them.
How the values were obtained:
Mus musculus [1] = assay: Analgesic activity in Swiss albino mouse assessed as inhibition of acetic acid-induced abdominal contraction at 20 to 60 mg/kg, po measured after 30 mins; type: functional, organism-based; settings: Abdominal cavity
Rattus norvegicus [2] = assay: Antinociceptive activity against carrageenan-induced hyperalgesia in rat assessed as paw pressure at 10 mg/kg, po measured after 15 mins (reference value: 32.8 +/- 2.9 g); type: functional
Procedure, shortened: (§1)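 Rats received intraplantar carrageenan before oral dosing. Paw-pressure withdrawal threshold (g) was measured before treatment and at 15, 30, 60 and 90 min after it. Carrageenan-injected rats given vehicle served as reference, with saline-injected rats as a further control.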

Rattus norvegicus [3] = assay: Antinociceptive activity against carrageenan-induced hyperalgesia in rat assessed as paw pressure at 60 mg/kg, po measured after 60 mins (reference value: 31.8 +/- 2.2 g); type: functional; procedure, shortened: as §1
Mus musculus [4] = assay: Analgesic activity in Swiss albino mouse assessed as inhibition of acetic acid-induced abdominal contraction at 10 to 60 mg/kg, po measured after 30 mins; type: functional, organism-based; settings: Abdominal cavity
Rattus norvegicus [5] = assay: Antinociceptive activity against carrageenan-induced hyperalgesia in rat assessed as paw pressure at 60 mg/kg, po measured after 15 mins (reference value: 32.8 +/- 2.9 g); type: functional; procedure, shortened: as §1
Rattus norvegicus [6] = assay: Antinociceptive activity against carrageenan-induced hyperalgesia in rat assessed as paw pressure at 40 mg/kg, po measured after 15 mins (reference value: 32.8 +/- 2.9 g); type: functional; procedure, shortened: as §1
[7] = biological target: T1, P2X purinoceptor 7 (Rattus norvegicus) (UniProt Q64663); assay: Antagonist activity at P2X7 in Sprague-Dawley rat synaptosome assessed as inhibition of BzATP-induced [3H]D-aspartate efflux preincubated at 0.1 uM for 8 mins by liquid scintillation counting; settings: Brain
T1 sequence (whole entry): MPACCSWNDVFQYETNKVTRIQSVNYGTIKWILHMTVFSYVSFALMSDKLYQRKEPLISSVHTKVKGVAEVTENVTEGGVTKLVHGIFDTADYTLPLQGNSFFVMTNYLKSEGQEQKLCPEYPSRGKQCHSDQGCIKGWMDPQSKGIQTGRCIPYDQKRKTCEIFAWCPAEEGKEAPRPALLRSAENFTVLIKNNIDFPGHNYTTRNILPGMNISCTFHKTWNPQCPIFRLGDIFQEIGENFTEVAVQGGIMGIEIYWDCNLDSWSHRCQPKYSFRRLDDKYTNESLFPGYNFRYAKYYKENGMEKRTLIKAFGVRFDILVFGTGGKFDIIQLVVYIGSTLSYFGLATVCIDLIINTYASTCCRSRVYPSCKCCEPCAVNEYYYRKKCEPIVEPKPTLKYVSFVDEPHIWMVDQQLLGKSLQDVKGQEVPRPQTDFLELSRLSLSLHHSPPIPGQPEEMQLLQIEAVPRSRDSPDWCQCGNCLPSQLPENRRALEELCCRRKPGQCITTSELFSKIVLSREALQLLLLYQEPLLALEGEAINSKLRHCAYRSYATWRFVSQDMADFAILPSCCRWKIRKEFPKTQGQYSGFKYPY
Procedure, shortened: (§2)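 Purified rat cerebrocortical synaptosomes loaded with [3H]D-aspartate and superfused. 100 μM BzATP added for 120 s. Compound added 8 min before BzATP. Ca2+-free conditions used medium with 0.5 mM EGTA, added 18 min before BzATP. Log concentration–response for inhibition of evoked efflux. Mean ± SEM of 3−12 independent experiments in triplicate.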

Rattus norvegicus [8] = assay: Antinociceptive activity against carrageenan-induced hyperalgesia in rat assessed as paw pressure at 60 mg/kg, po measured after 30 mins (reference value: 30.6 +/- 3.2 g); type: functional; procedure, shortened: as §1
Rattus norvegicus [9] = assay: Antinociceptive activity against carrageenan-induced hyperalgesia in rat assessed as paw pressure at 40 mg/kg, po measured after 30 mins (reference value: 30.6 +/- 3.2 g); type: functional; procedure, shortened: as §1
[10] = biological target: T1, P2X purinoceptor 7 (Rattus norvegicus); assay: Antagonist activity at P2X7 in Sprague-Dawley rat synaptosome assessed as inhibition of BzATP-induced [3H]D-aspartate efflux preincubated at 0.1 uM for 8 mins by liquid scintillation counting in absence of extracellular Ca2+; settings: Brain; procedure, shortened: as §2
Rattus norvegicus [11] = assay: Antinociceptive activity against carrageenan-induced hyperalgesia in rat assessed as paw pressure at 10 mg/kg, po measured after 60 mins (reference value: 31.8 +/- 2.2 g); type: functional; procedure, shortened: as §1
Rattus norvegicus [12] = assay: Antinociceptive activity against carrageenan-induced hyperalgesia in rat assessed as paw pressure at 40 mg/kg, po measured after 90 mins (reference value: 34.8 +/- 3.1 g); type: functional; procedure, shortened: as §1
Rattus norvegicus [13] = assay: Antinociceptive activity against carrageenan-induced paw edema in rat assessed as paw edema volume at 40 mg/kg, po measured after 30 mins (reference value: 2.71+/- 0.08 ml); type: functional
Rattus norvegicus [14] = organism: Rattus norvegicus; assay: Inhibition of K+ depolarization-induced [3H]D-aspartate efflux in Sprague-Dawley rat synaptosome preincubated at 0.1 uM for 8 mins by liquid scintillation counting; type: functional, tissue-based; settings: Brain
Procedure, shortened: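 Purified rat cerebrocortical synaptosomes loaded with [3H]D-aspartate and superfused. Depolarization with KCl added for 120 s. Compound added 8 min before K+ depolarization. Evoked efflux measured as mean ± SEM of 3−12 independent experiments in triplicate.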

Rattus norvegicus [15] = assay: Antinociceptive activity against carrageenan-induced hyperalgesia in rat assessed as paw pressure at 40 mg/kg, po measured after 60 mins (reference value: 31.8 +/- 2.2 g); type: functional; procedure, shortened: as §1
Rattus norvegicus [16] = assay: Antinociceptive activity against carrageenan-induced hyperalgesia in rat assessed as paw pressure at 60 mg/kg, po measured after 90 mins (reference value: 34.8 +/- 3.1 g); type: functional; procedure, shortened: as §1
Rattus norvegicus [17] = assay: Antinociceptive activity against carrageenan-induced hyperalgesia in rat assessed as paw pressure at 10 mg/kg, po measured after 90 mins (reference value: 34.8 +/- 3.1 g); type: functional; procedure, shortened: as §1
Rattus norvegicus [18] = assay: Antinociceptive activity against carrageenan-induced hyperalgesia in rat assessed as paw pressure at 10 mg/kg, po measured after 30 mins (reference value: 30.6 +/- 3.2 g); type: functional; procedure, shortened: as §1
Rattus norvegicus [19] = assay: Antinociceptive activity against carrageenan-induced paw edema in rat assessed as paw edema volume at 60 mg/kg, po measured after 30 mins (reference value: 2.71+/- 0.08 ml); type: functional
Rattus norvegicus [20] = assay: Antinociceptive activity against carrageenan-induced paw edema in rat assessed as paw edema volume at 10 mg/kg, po measured after 30 mins (reference value: 2.71+/- 0.08 ml); type: functional

Structure (SMILES) | inhibition (Mus musculus [1]) | Activity (Rattus norvegicus [2]) [g] | Activity (Rattus norvegicus [3]) [g] | inhibition (Mus musculus [4]) | Activity (Rattus norvegicus [5]) [g] | Activity (Rattus norvegicus [6]) [g] | inhibition [7] | Activity (Rattus norvegicus [8]) [g] | Activity (Rattus norvegicus [9]) [g] | inhibition [10] | Activity (Rattus norvegicus [11]) [g] | Activity (Rattus norvegicus [12]) [g] | Activity (Rattus norvegicus [13]) [mL] | inhibition (Rattus norvegicus [14]) | Activity (Rattus norvegicus [15]) [g] | Activity (Rattus norvegicus [16]) [g] | Activity (Rattus norvegicus [17]) [g] | Activity (Rattus norvegicus [18]) [g] | Activity (Rattus norvegicus [19]) [mL] | Activity (Rattus norvegicus [20]) [mL]
O=C(NC1(C(=O)NCCc2c[nH]cn2)C2CC3CC(C2)CC1C3)c1ccccc1 (stereo not given) | Active |  |  |  |  |  |  |  |  |  |  |  |  |  |  |  |  |  |  | 
CCOc1ccc(Nc2ccc(/C(=C3C=C/C(=[N+](/CC)Cc4cccc(S(=O)(=O)[O-])c4)C=C/3C)c3ccc(N(CC)Cc4cccc(S(=O)(=O)[O-])c4)cc3C)cc2)cc1.[Na+] [BRILLIANT BLUE G] |  | 38.7 | 43.8 | Active | 47.2 | 46.3 | Active | 49.6 | 50.8 | Active | 38.5 | 40.2 | 2.17 | inactive | 45.6 | 36.2 | 37.1 | 43.1 | 2.21 | 2.63
